Converted amounts (≈) assume the structure as drawn.
How the values were obtained:
[1] = test system: Mycobacterium tuberculosis; test: Antimycobacterial activity against Mycobacterium tuberculosis H37Rv assessed as mycobacterial growth inhibition by microplate alamar blue assay; type: functional
In short: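 M. tuberculosis H37Rv under normoxic conditions, microplate alamar blue assay (MABA) following Cho et al. Read-out is MIC.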

[2] = test system: Mycobacterium tuberculosis; test: Antimycobacterial activity against Mycobacterium tuberculosis H37Rv assessed as mycobacterial growth inhibition by low oxygen recovery assay; type: functional
In short: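 M. tuberculosis H37Rv under hypoxic conditions, low-oxygen recovery assay (LORA) following Cho et al. Read-out is MIC.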

[3] = Cytotoxicity against human HeLa cells; type: toxicity, cell-based
[4] = Cytotoxicity against African green monkey Vero cells; type: toxicity, cell-based; conditions: chlorocebus sabaeus
[5] = test system: Mycolicibacterium peregrinum; test: Antimycobacterial activity against Mycobacterium peregrinum ATCC700686 assessed as mycobacterial growth inhibition; type: functional
[6] = test system: Mycolicibacterium smegmatis; test: Antimycobacterial activity against Mycobacterium smegmatis ATCC700084 assessed as mycobacterial growth inhibition; type: functional
[7] = test system: Mycolicibacterium smegmatis; test: Antimycobacterial activity against Mycobacterium smegmatis ATCC19420 assessed as mycobacterial growth inhibition; type: functional
[8] = test system: Mycobacterium tuberculosis; test: Antimycobacterial activity against drug-sensitive Mycobacterium tuberculosis assessed as mycobacterial growth inhibition; type: functional
Cardiac Purkinje fiber = test: Effect on rabbit Purkinje fiber assessed as change in concentration of maximum upstroke velocity; type: functional, Oryctolagus cuniculus
[9] = biological target: Voltage-dependent L-type calcium channel subunit alpha-1C (Homo sapiens, UniProt Q13936); test: Inhibition of human Cav1.2
[10] = biological target: Sodium channel protein type 5 subunit alpha (Homo sapiens, UniProt Q14524); test: Inhibition of Nav1.5 (unknown origin)
[11] = biological target: Voltage-gated inwardly rectifying potassium channel KCNH2 (Homo sapiens, UniProt Q12809); test: Inhibition of human ERG; type: toxicity
Sequence of Voltage-gated inwardly rectifying potassium channel KCNH2 (Q12809 whole entry): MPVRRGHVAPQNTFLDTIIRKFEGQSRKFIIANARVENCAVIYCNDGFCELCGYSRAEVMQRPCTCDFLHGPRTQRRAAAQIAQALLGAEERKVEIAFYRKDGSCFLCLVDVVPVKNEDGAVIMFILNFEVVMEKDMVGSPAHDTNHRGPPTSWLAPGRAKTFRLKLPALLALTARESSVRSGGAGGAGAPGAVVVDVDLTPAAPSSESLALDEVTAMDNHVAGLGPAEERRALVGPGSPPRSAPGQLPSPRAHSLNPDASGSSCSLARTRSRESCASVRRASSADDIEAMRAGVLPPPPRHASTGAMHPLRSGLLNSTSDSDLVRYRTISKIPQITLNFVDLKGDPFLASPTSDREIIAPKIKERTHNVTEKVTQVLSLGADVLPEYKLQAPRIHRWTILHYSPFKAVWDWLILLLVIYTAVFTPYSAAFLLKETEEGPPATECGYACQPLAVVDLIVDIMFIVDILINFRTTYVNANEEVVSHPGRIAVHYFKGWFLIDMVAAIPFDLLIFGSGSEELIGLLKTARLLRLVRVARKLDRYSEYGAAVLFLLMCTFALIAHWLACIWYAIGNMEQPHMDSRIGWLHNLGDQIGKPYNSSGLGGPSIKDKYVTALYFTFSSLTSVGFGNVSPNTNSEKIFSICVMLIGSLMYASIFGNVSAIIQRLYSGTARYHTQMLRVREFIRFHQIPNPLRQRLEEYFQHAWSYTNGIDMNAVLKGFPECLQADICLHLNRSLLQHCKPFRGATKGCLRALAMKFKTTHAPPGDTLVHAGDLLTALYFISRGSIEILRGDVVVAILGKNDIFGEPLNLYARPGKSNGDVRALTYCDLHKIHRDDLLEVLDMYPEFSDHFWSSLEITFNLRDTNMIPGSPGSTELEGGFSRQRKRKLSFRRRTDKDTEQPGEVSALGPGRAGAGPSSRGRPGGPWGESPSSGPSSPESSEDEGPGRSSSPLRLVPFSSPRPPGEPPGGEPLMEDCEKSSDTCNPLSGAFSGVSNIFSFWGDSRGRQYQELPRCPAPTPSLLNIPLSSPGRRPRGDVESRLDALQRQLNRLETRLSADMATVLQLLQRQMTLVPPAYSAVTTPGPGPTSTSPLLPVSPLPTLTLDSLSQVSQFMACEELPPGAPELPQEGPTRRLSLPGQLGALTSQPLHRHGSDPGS

Sequence of Voltage-dependent L-type calcium channel subunit alpha-1C (Q13936 whole entry): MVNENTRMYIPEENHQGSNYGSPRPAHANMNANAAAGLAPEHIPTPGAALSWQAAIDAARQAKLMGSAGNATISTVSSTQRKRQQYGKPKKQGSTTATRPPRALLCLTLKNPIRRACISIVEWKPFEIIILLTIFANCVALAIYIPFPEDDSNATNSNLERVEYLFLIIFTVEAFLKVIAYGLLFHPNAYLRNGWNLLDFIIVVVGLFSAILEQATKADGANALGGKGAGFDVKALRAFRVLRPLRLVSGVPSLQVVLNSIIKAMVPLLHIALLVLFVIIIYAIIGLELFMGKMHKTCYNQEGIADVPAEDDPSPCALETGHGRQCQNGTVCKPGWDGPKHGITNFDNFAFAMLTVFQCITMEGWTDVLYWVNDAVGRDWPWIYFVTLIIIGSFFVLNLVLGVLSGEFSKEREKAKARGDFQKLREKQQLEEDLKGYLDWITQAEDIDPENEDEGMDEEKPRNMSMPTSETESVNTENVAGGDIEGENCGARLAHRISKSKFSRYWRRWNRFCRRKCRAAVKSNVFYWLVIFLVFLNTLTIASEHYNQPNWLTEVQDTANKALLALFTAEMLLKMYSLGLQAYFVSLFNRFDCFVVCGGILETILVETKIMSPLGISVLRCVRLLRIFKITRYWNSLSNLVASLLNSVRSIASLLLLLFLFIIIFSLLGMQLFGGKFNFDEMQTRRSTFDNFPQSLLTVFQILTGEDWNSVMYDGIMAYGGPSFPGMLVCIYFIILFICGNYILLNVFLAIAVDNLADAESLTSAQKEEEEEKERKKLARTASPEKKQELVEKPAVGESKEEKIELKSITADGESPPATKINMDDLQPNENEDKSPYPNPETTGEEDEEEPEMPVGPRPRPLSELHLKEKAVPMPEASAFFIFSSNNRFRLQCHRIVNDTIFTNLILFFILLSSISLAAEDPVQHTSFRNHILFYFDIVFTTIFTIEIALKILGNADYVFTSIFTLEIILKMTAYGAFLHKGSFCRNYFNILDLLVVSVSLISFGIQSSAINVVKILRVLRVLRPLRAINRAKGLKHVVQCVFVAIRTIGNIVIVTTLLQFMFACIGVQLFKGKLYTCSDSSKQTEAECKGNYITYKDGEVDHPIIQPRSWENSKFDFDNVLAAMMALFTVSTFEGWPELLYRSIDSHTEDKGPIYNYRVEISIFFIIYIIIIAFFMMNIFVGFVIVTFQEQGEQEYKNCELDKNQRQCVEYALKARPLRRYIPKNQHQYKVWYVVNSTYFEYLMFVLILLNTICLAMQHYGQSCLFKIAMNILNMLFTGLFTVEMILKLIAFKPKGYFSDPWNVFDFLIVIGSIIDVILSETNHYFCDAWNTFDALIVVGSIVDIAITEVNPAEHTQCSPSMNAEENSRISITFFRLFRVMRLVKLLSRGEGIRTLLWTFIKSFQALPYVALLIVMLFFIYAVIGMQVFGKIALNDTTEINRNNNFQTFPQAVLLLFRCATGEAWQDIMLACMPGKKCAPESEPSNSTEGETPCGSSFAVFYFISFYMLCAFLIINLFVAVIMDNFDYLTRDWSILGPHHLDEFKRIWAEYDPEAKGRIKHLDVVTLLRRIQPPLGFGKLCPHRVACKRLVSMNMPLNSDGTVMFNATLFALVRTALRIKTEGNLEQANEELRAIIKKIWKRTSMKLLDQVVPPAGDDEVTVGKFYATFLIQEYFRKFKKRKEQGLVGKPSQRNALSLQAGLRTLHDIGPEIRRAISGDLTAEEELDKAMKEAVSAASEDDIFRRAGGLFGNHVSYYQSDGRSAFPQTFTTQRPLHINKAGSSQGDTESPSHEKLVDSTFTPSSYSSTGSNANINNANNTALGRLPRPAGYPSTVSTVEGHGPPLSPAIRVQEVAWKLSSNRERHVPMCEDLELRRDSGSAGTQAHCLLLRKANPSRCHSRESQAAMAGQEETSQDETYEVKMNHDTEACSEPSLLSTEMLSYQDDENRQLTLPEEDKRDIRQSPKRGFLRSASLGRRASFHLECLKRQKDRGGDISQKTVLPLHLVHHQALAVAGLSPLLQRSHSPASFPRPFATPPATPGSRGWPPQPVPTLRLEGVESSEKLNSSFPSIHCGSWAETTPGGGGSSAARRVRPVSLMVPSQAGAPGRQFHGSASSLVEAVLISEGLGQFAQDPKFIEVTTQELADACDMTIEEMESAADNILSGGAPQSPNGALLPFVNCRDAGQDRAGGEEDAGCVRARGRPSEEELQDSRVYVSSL

SMILES | MIC [1] [µg/mL] | MIC [2] [µg/mL] | CC50 [3] [µg/mL] | CC50 [4] [µg/mL] | also measured
COc1nc(C2CCOCC2)ccc1[C@@H](c1ccccc1)[C@@](O)(CCN(C)C)c1cccc2ccccc12 | 1.3 (≈ 2.55 µM) | 2.7 (≈ 5.29 µM) | 22.5 (≈ 44.1 µM) | > 50 | 
COc1nc(-c2ccccc2)ccc1[C@@H](c1ccccc1)[C@@](O)(CCN(C)C)c1cccc2ccccc12 |  |  |  |  | MIC [5]: 0.5 µg/mL (≈ 0.995 µM); MIC [6]: 1 µg/mL (≈ 1.99 µM); MIC [7]: 1 µg/mL (≈ 1.99 µM)
CO[C@H]1/C=C/O[C@@]2(C)Oc3c(C)c(O)c4c(O)c(c(/C=N/N5CCN(C)CC5)c(O)c4c3C2=O)NC(=O)/C(C)=C\C=C\[C@H](C)[C@H](O)[C@@H](C)[C@@H](O)[C@@H](C)[C@H](OC(C)=O)[C@@H]1C [RIFAMPIN] |  |  |  |  | MIC50 [8]: 0.035 µg/mL (≈ 0.0425 µM); MIC90 [8]: 0.057 µg/mL (≈ 0.0693 µM)
COc1ccc(-c2ccc([C@@H](c3ccccc3)[C@@](O)(CCN(C)C)c3cccc4ccccc34)c(OC)n2)cc1 | 0.33 (≈ 0.62 µM) | 0.19 (≈ 0.357 µM) | > 64 | > 50 | 
COc1nc(C2CCCCC2)ccc1[C@@H](c1ccccc1)[C@@](O)(CCN(C)C)c1cccc2ccccc12 |  | 1.8 (≈ 3.54 µM) | 57.7 (≈ 113 µM) | 32.3 (≈ 63.5 µM) | 
COc1ncc(-c2ccccc2)cc1[C@@H](c1ccccc1)[C@@](O)(CCN(C)C)c1cc(F)ccc1F | 0.7 (≈ 1.43 µM) | 0.7 (≈ 1.43 µM) |  | > 50 | 
NNC(=O)c1ccncc1 [ISONIAZID] |  |  |  |  | MIC50 [8]: 0.024 µg/mL (≈ 0.175 µM); MIC90 [8]: 0.032 µg/mL (≈ 0.233 µM)
COc1nc(-c2ccc(F)cc2)ccc1[C@@H](c1ccccc1)[C@@](O)(CCN(C)C)c1cccc2ccccc12 | 0.34 (≈ 0.653 µM) | 0.71 (≈ 1.36 µM) | > 64 | > 50 | 
COc1nc(-c2cccc(Cl)c2)ccc1[C@@H](c1ccccc1)[C@@](O)(CCN(C)C)c1cccc2ccccc12 | 2.73 (≈ 5.08 µM) | 1.36 (≈ 2.53 µM) |  | > 50 | 
COc1nc(-c2ccc(Br)cc2)ccc1[C@@H](c1ccccc1)[C@@](O)(CCN(C)C)c1cccc2ccccc12 | 0.22 (≈ 0.378 µM) | 0.22 (≈ 0.378 µM) | > 64 | > 50 | 
COc1ncc(-c2ccccc2)cc1[C@@H](c1ccccc1)[C@@](O)(CCN(C)C)c1ccccc1 | 1.5 (≈ 3.31 µM) | 1.2 (≈ 2.65 µM) | 11.9 (≈ 26.3 µM) | > 50 | 
COc1nc(C(C)(C)C)ccc1[C@@H](c1ccccc1)[C@@](O)(CCN(C)C)c1cccc2ccccc12 | 1.3 (≈ 2.69 µM) | 2.7 (≈ 5.59 µM) | > 64 | 27.6 (≈ 57.2 µM) | 
COc1nc(-c2ccsc2)ccc1[C@@H](c1ccccc1)[C@@](O)(CCN(C)C)c1cccc2ccccc12 |  |  | > 64 | 24.4 (≈ 48 µM) | 
COc1nc(-c2ccccc2F)ccc1[C@@H](c1ccccc1)[C@@](O)(CCN(C)C)c1cccc2ccccc12 | 1.41 (≈ 2.71 µM) | 0.57 (≈ 1.09 µM) |  | > 50 | 
COc1ncc(-c2ccccc2)cc1[C@@H](c1ccccc1)[C@@](O)(CCN(C)C)c1cc(F)cc(F)c1 | 0.7 (≈ 1.43 µM) | 0.4 (≈ 0.819 µM) | 28.8 (≈ 58.9 µM) | > 50 | 
CNCC[C@@](O)(c1cccc2ccccc12)[C@H](c1ccccc1)c1ccc(-c2ccc(Cl)cc2)nc1OC |  |  |  |  | Activity (Cardiac Purkinje fiber): >3 µM; IC50 [9]: > 3000 nM; IC50 [10]: > 10000 nM; IC50 [11]: 1890 nM
COc1nc(-c2ccc(C(F)(F)F)cc2)ccc1[C@@H](c1ccccc1)[C@@](O)(CCN(C)C)c1cccc2ccccc12 | 0.96 (≈ 1.68 µM) | 0.63 (≈ 1.1 µM) | > 64 | > 50 | 
COc1nc(-c2ccc(C#N)cc2)ccc1[C@@H](c1ccccc1)[C@@](O)(CCN(C)C)c1cccc2ccccc12 | 0.44 (≈ 0.834 µM) | 0.77 (≈ 1.46 µM) | > 64 | > 50 | 
NC[C@H]1O[C@H](O[C@H]2[C@H](O)[C@@H](O[C@H]3O[C@H](CO)[C@@H](O)[C@H](N)[C@H]3O)[C@H](N)C[C@@H]2N)[C@H](O)[C@@H](O)[C@@H]1O [KANAMYCIN] |  |  |  |  | MIC50 [8]: 1.22 µg/mL (≈ 2.52 µM); MIC90 [8]: 1.91 µg/mL (≈ 3.94 µM)
COc1nc(-c2ccc(OC(F)(F)F)cc2)ccc1[C@@H](c1ccccc1)[C@@](O)(CCN(C)C)c1cccc2ccccc12 | 0.03 (≈ 0.0511 µM) | 0.61 (≈ 1.04 µM) | > 64 | > 50 | 
COc1nc(-c2ccc(Cl)c(F)c2)ccc1[C@@H](c1ccccc1)[C@@](O)(CCN(C)C)c1cccc2ccccc12 | 0.19 (≈ 0.342 µM) | 0.52 (≈ 0.937 µM) | > 64 | > 50 | 
COc1ncc(-c2ccccc2)cc1[C@@H](c1ccccc1)[C@@](O)(CCN(C)C)c1cccc(F)c1F | 0.6 (≈ 1.23 µM) | 0.5 (≈ 1.02 µM) | 28.1 (≈ 57.5 µM) | > 50 | 
COc1nc(-c2ccncc2)ccc1[C@@H](c1ccccc1)[C@@](O)(CCN(C)C)c1cccc2ccccc12 | 0.7 (≈ 1.39 µM) |  | 9.6 (≈ 19.1 µM) | > 50 | 
COc1ncc(-c2ccccc2)cc1[C@@H](c1ccccc1)[C@@](O)(CCN(C)C)c1cccc2ccccc12 | 1.1 (≈ 2.19 µM) | 0.7 (≈ 1.39 µM) | 30.4 (≈ 60.5 µM) | > 50 | MIC [5]: 0.0625 µg/mL (≈ 0.124 µM); MIC [6]: 0.0625 µg/mL (≈ 0.124 µM); MIC [7]: 0.0312 µg/mL (≈ 0.0622 µM)
COc1nc(-c2cccc(F)c2)ccc1[C@@H](c1ccccc1)[C@@](O)(CCN(C)C)c1cccc2ccccc12 | 0.48 (≈ 0.922 µM) | 1.18 (≈ 2.27 µM) | 62.8 (≈ 121 µM) | > 50 | 
COc1nc(-c2cnsc2)ccc1[C@@H](c1ccccc1)[C@@](O)(CCN(C)C)c1cccc2ccccc12 | 1.9 (≈ 3.73 µM) | 3.9 (≈ 7.65 µM) | 28.8 (≈ 56.5 µM) | 26.3 (≈ 51.6 µM) | 
COc1nc(-c2ccccc2Cl)ccc1[C@@H](c1ccccc1)[C@@](O)(CCN(C)C)c1cccc2ccccc12 | 1.17 (≈ 2.18 µM) | 3.03 (≈ 5.64 µM) | > 64 | > 50 | 
CNCC[C@@](O)(c1cccc2ccccc12)[C@H](c1ccccc1)c1cc2cc(Br)ccc2nc1OC |  |  |  |  | Activity (Cardiac Purkinje fiber): 0.3 µM; IC50 [9]: 750 nM; IC50 [10]: > 10000 nM; IC50 [11]: 1730 nM

Reference: ChEMBL document CHEMBL5113423, “Discovery and preclinical profile of sudapyridine (WX-081), a novel anti-tuberculosis agent” (Bioorg Med Chem Lett, 2022)
